In one assay the test system is Candida parapsilosis. In words: Antifungal activity against Candida parapsilosis NRRL Y-12696 after 24 hrs by microdilution susceptibility assay. It is filed as functional. Particulars: Lodderomyces parapsilosis, NRRL Y-12696, 24 h. The essentials:
(§1)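 Broth microdilution in Mueller Hinton Broth, compounds from DMSO stocks diluted serially; inocula standardized to 10^6 CFU/mL (McFarland 0.5) from overnight MHB cultures. Plates held 37 °C for 24 h; MIC taken as first well without turbidity, aided by 1% tetrazolium violet added for 3 h at 37 °C. Ketoconazole reference.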
For orientation: In broth dilution the organism is exposed to a series of concentrations in liquid medium.

Another assay relates to A549. Briefly: Cytotoxicity against human A549 cells after 24 hrs by XTT assay. Format: functional, cell-based. To be noted: A549, 24 h. Put shortly: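 A549 cells in RPMI 1640 with 10% fetal calf serum, penicillin/streptomycin, 37 °C, 5% CO2; 20,000 cells/well seeded, after 24 h exposed to compounds at 0.00316 µM-10 mM for 24 h. XTT mitochondrial activity read at 480 nm (reference 680 nm) after 3 h; % inhibition per concentration, IC50 by non-linear regression.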

In the next assay the test system is Pichia kudriavzevii. In words: Antifungal activity against Candida krusei NRRL Y-7179 after 24 hrs by microdilution susceptibility assay. Format: functional. Particulars: NRRL Y-7179, 24 h. The essentials:
as §1

Assay [1] concerns Candida albicans. In words: Antifungal activity against Candida albicans ATCC 90028 after 24 hrs by microdilution susceptibility assay. Format: functional. To be noted: ATCC 90028, 24 h. The essentials:
as §1

The subject of assay [2] is Candida albicans. Briefly: Antifungal activity against Candida albicans clinical isolate after 24 hrs by microdilution susceptibility assay. It is filed as functional. Put shortly: as §1
Assay [3] has as its system Nakaseomyces glabratus. Briefly: Antifungal activity against Candida glabrata Anadolu University clinical isolate after 24 hrs by microdilution susceptibility assay. Format: functional. The essentials: as §1
The next assay deals with NIH3T3. In words: Cytotoxicity against mouse NIH/3T3 cells after 24 hrs by XTT assay. It is filed as cell-based. Particulars: NIH3T3, 24 h. Put shortly:
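Mouse NIH3T3 fibroblasts grown in DMEM with fetal calf serum, penicillin/streptomycin, 37 °C, 5% CO2; 20,000 cells/well, treated after 24 h with 0.00316 µM-10 mM compound for 24 h. Viability via XTT (3 h, OD 480 nm, reference 680 nm); % inhibition computed and IC50 fitted by non-linear regression.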

Assay [4] concerns Nakaseomyces glabratus. Briefly: Antifungal activity against Candida glabrata Osmangazi University clinical isolate after 24 hrs by microdilution susceptibility assay. It is filed as functional. Put shortly: as §1
Another assay deals with Cyberlindnera jadinii. Briefly: Antifungal activity against Candida utilis NRRL Y-900 after 24 hrs by microdilution susceptibility assay. It is filed as functional. To be noted: Williopsis jadinii, NRRL Y-900, 24 h. Put shortly: as §1
The test system of assay [5] is Candida albicans. Briefly: Antifungal activity against Candida albicans ATCC 10231 after 24 hrs by microdilution susceptibility assay. It is filed as functional. To be noted: ATCC 10231, 24 h. The essentials: as §1

Here are results for 20 compounds from ChEMBL document CHEMBL2203123, “Synthesis and biological evaluation of some hydrazone derivatives as new anticandidal and anticancer agents” (Eur J Med Chem, 2012).

What is called MIC is the lowest concentration found to suppress growth. A word on the IC50: it is the concentration that inhibits the measured activity by half.

In brackets after ≈: the same amount, converted by molar mass.

Consider `Cn1nnnc1SCC(=O)N/N=C/c1cccc(Cl)c1`, for which the minimum inhibitory concentration (MIC) with Candida parapsilosis, against Pichia kudriavzevii, with Candida albicans [1], in the assay on Candida albicans [2], in the assay with Nakaseomyces glabratus [3] and against Nakaseomyces glabratus [4] was over 8000 µg/mL throughout. Moreover, the MIC in the assay on Cyberlindnera jadinii and in the assay with Candida albicans [5] was over 8000 µg/mL each time. Also, the IC50 with A549 and in the assay with NIH3T3 was 7.5 mM in each case.

For `C/C(=N\NC(=O)CSc1nnnn1C)c1cccc(Cl)c1`, the MIC with Candida parapsilosis, in the assay with Pichia kudriavzevii, in the assay on Candida albicans [1], in the assay on Candida albicans [2], against Nakaseomyces glabratus [3] and in the assay with Nakaseomyces glabratus [4] was over 8000 µg/mL throughout. Moreover, the MIC in the assay with Cyberlindnera jadinii and against Candida albicans [5] was over 8000 µg/mL throughout. The IC50 in the assay on A549 is over 10 mM; in the assay with NIH3T3, 3.4 mM.

Regarding `C/C(=N\NC(=O)CSc1nnnn1C)c1ccc(Cl)cc1Cl`, the MIC against Candida parapsilosis, against Pichia kudriavzevii, in the assay on Candida albicans [1], against Candida albicans [2], in the assay with Nakaseomyces glabratus [3] and against Nakaseomyces glabratus [4] was over 8000 µg/mL in each case. For the same compound, the MIC against Cyberlindnera jadinii and in the assay on Candida albicans [5] was over 8000 µg/mL in each case. Moreover, the concentration for half-maximal inhibition (IC50) with A549 is 0.8 mM; in the assay with NIH3T3, 1 mM.

`Cn1nnnc1SCC(=O)N/N=C/c1ccc(Cl)cc1Cl`: the MIC against Candida parapsilosis, against Pichia kudriavzevii, in the assay with Candida albicans [1], with Candida albicans [2], in the assay on Nakaseomyces glabratus [3] and against Nakaseomyces glabratus [4] was over 8000 µg/mL in each case. In addition, the MIC in the assay with Cyberlindnera jadinii and against Candida albicans [5] was over 8000 µg/mL in each case. For the same compound, the IC50 in the assay on A549 was 0.5 mM; in the assay with NIH3T3 it was 2.14 mM.

Turning to `Cn1nnnc1SCC(=O)N/N=C/c1ccccc1Br`, the MIC in the assay on Candida parapsilosis, against Pichia kudriavzevii, in the assay on Candida albicans [1], in the assay on Candida albicans [2], with Nakaseomyces glabratus [3] and in the assay with Nakaseomyces glabratus [4] was over 8000 µg/mL in each case. Moreover, the MIC against Cyberlindnera jadinii and against Candida albicans [5] was over 8000 µg/mL in each case. The IC50 in the assay on A549 was 2 mM; in the assay on NIH3T3 it was 0.02 mM.

As for `CC(=O)N1CCN(c2ccc(OCC3COC(Cn4ccnc4)(c4ccc(Cl)cc4Cl)O3)cc2)CC1` (stereo not drawn) [KETOCONAZOLE], the MIC was found to be 3 µg/mL (≈ 0.00565 mM) with Candida parapsilosis; 3 µg/mL (≈ 0.00565 mM) with Pichia kudriavzevii; 31 µg/mL (≈ 0.0583 mM) with Candida albicans [1]; 3 µg/mL (≈ 0.00565 mM) in the assay on Candida albicans [2]; 1 µg/mL (≈ 0.00188 mM) against Nakaseomyces glabratus [3]; 15 µg/mL (≈ 0.0282 mM) against Nakaseomyces glabratus [4]. Further, the MIC with Cyberlindnera jadinii and against Candida albicans [5] was 15 µg/mL (≈ 0.0282 mM) each time.

On to `COc1cccc(/C=N/NC(=O)CSc2nnnn2C)c1`, for which the MIC against Candida parapsilosis, with Pichia kudriavzevii, against Candida albicans [1], with Candida albicans [2], against Nakaseomyces glabratus [3] and in the assay with Nakaseomyces glabratus [4] was over 8000 µg/mL each time. Besides, the MIC with Cyberlindnera jadinii and against Candida albicans [5] was over 8000 µg/mL throughout. The IC50 was over 10 mM in the assay with A549 and 0.6 mM in the assay with NIH3T3.

Regarding `C/C(=N\NC(=O)CSc1nnnn1C)c1ccccc1Cl`, the MIC in the assay on Candida parapsilosis, in the assay with Pichia kudriavzevii, in the assay on Candida albicans [1], against Candida albicans [2], in the assay with Nakaseomyces glabratus [3] and in the assay with Nakaseomyces glabratus [4] was over 8000 µg/mL each time. Further, the MIC against Cyberlindnera jadinii and with Candida albicans [5] was over 8000 µg/mL in each case. For the same compound, the values for the IC50 with A549 and in the assay on NIH3T3 were 6.32 mM and 6 mM, respectively.

In the case of `Cn1nnnc1SCC(=O)N/N=C/c1ccccc1O`, the minimal inhibitory concentration (MIC) against Candida parapsilosis, against Pichia kudriavzevii, in the assay on Candida albicans [1], with Candida albicans [2], in the assay on Nakaseomyces glabratus [3] and in the assay with Nakaseomyces glabratus [4] was over 8000 µg/mL each time. For the same compound, the MIC with Cyberlindnera jadinii and with Candida albicans [5] was over 8000 µg/mL throughout. The 50% inhibitory concentration (IC50) in the assay with A549 and in the assay with NIH3T3 was over 10 mM each time.

Consider `Cn1nnnc1SCC(=O)N/N=C/c1ccc(C(F)(F)F)cc1`, for which the MIC against Candida parapsilosis, in the assay with Pichia kudriavzevii, against Candida albicans [1], with Candida albicans [2], against Nakaseomyces glabratus [3] and in the assay with Nakaseomyces glabratus [4] was over 8000 µg/mL throughout. In addition, the MIC in the assay on Cyberlindnera jadinii and against Candida albicans [5] was over 8000 µg/mL throughout. For the same compound, the half-inhibitory concentration (IC50) is 6.32 mM in the assay with A549 and over 10 mM in the assay on NIH3T3.

On to `C/C(=N\NC(=O)CSc1nnnn1C)c1cc(Cl)ccc1Cl`, for which the MIC against Candida parapsilosis, against Pichia kudriavzevii, with Candida albicans [1], in the assay with Candida albicans [2], against Nakaseomyces glabratus [3] and against Nakaseomyces glabratus [4] was over 8000 µg/mL in each case. The MIC against Cyberlindnera jadinii and against Candida albicans [5] was over 8000 µg/mL each time. The IC50 amounted to 1.5 mM with A549 and 1 mM in the assay on NIH3T3.

Take `Cn1nnnc1SCC(=O)N/N=C/c1ccccc1Cl`: the MIC in the assay with Candida parapsilosis, in the assay on Pichia kudriavzevii, in the assay with Candida albicans [1], against Candida albicans [2], against Nakaseomyces glabratus [3] and in the assay with Nakaseomyces glabratus [4] was over 8000 µg/mL throughout. The minimum inhibitory concentration (MIC) in the assay on Cyberlindnera jadinii and in the assay on Candida albicans [5] was over 8000 µg/mL each time. The results for the half-inhibitory concentration (IC50) in the assay with A549 and with NIH3T3 were 6.32 mM and over 10 mM, respectively.

With `Cn1nnnc1SCC(=O)N/N=C/c1cccc([N+](=O)[O-])c1`, the MIC in the assay with Candida parapsilosis, with Pichia kudriavzevii, against Candida albicans [1], in the assay with Candida albicans [2], against Nakaseomyces glabratus [3] and in the assay with Nakaseomyces glabratus [4] was over 8000 µg/mL throughout. Besides, the MIC in the assay on Cyberlindnera jadinii and against Candida albicans [5] was over 8000 µg/mL each time. The IC50 with A549 was over 10 mM; in the assay on NIH3T3, 2 mM.

`Cn1nnnc1SCC(=O)N/N=C/c1c(Cl)cccc1Cl`: the MIC with Candida parapsilosis, against Pichia kudriavzevii, in the assay with Candida albicans [1], in the assay with Candida albicans [2], in the assay on Nakaseomyces glabratus [3] and against Nakaseomyces glabratus [4] was over 8000 µg/mL in each case. The MIC against Cyberlindnera jadinii and against Candida albicans [5] was over 8000 µg/mL throughout. In addition, the results for the IC50 with A549 and with NIH3T3 were 1 mM and over 10 mM, respectively.

Regarding `Cn1nnnc1SCC(=O)N/N=C/c1ccc(Cl)cc1`, the MIC in the assay with Candida parapsilosis, against Pichia kudriavzevii, in the assay with Candida albicans [1], against Candida albicans [2], in the assay on Nakaseomyces glabratus [3] and with Nakaseomyces glabratus [4] was over 8000 µg/mL each time. Also, the MIC in the assay on Cyberlindnera jadinii and in the assay with Candida albicans [5] was over 8000 µg/mL in each case. The IC50 in the assay on A549 was determined as 0.1 mM; in the assay on NIH3T3, 2.1 mM.

Regarding `Cn1nnnc1SCC(=O)N/N=C/c1ccc(F)cc1`, the MIC in the assay with Candida parapsilosis, in the assay on Pichia kudriavzevii, against Candida albicans [1], in the assay with Candida albicans [2], against Nakaseomyces glabratus [3] and with Nakaseomyces glabratus [4] was over 8000 µg/mL each time. Moreover, the minimum inhibitory concentration (MIC) against Cyberlindnera jadinii and in the assay on Candida albicans [5] was over 8000 µg/mL each time. For the same compound, the IC50 is 3.16 mM with A549 and 10 mM in the assay with NIH3T3.

`Cn1nnnc1SCC(=O)N/N=C/c1cccc(O)c1`: the MIC against Candida parapsilosis, in the assay on Pichia kudriavzevii, against Candida albicans [1], against Candida albicans [2], against Nakaseomyces glabratus [3] and against Nakaseomyces glabratus [4] was over 8000 µg/mL each time. Besides, the minimum inhibitory concentration (MIC) with Cyberlindnera jadinii and against Candida albicans [5] was over 8000 µg/mL in each case. Moreover, the IC50 came out at 4.5 mM in the assay with A549 and 3.16 mM with NIH3T3.

On to `Cc1ccc(/C=N/NC(=O)CSc2nnnn2C)cc1`, for which the MIC against Candida parapsilosis, with Pichia kudriavzevii, in the assay on Candida albicans [1], with Candida albicans [2], in the assay on Nakaseomyces glabratus [3] and with Nakaseomyces glabratus [4] was over 8000 µg/mL in each case. For the same compound, the MIC with Cyberlindnera jadinii and against Candida albicans [5] was over 8000 µg/mL each time. In addition, the IC50 with A549 and with NIH3T3 was 3.16 mM throughout.

As to `Cc1ccccc1/C=N/NC(=O)CSc1nnnn1C`, the MIC against Candida parapsilosis, in the assay on Pichia kudriavzevii, against Candida albicans [1], in the assay on Candida albicans [2], in the assay with Nakaseomyces glabratus [3] and against Nakaseomyces glabratus [4] was over 8000 µg/mL in each case. Besides, the MIC against Cyberlindnera jadinii and against Candida albicans [5] was over 8000 µg/mL each time. Besides, the IC50 in the assay on A549 was over 10 mM; in the assay with NIH3T3, 6.32 mM.

On to `C/C(=N\NC(=O)CSc1nnnn1C)c1ccc(Cl)cc1`, for which the MIC against Candida parapsilosis, against Pichia kudriavzevii, against Candida albicans [1], with Candida albicans [2], in the assay with Nakaseomyces glabratus [3] and against Nakaseomyces glabratus [4] was over 8000 µg/mL each time. Also, the minimum inhibitory concentration (MIC) in the assay with Cyberlindnera jadinii and against Candida albicans [5] was over 8000 µg/mL in each case. For the same compound, the IC50 was 6 mM with A549 and 0.1 mM in the assay on NIH3T3.
